From ChEMBL document CHEMBL5058577, “EUbOPEN Chemogenomics Library 2 (Multiplex)” (2022)

Test system: U2OS
Test: Multiplex assay against U2OS
Type: toxicity, cell-based
Conditions: human
Method in brief: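 Hoechst33342, BioTracker Green Microtubule Cytoskeleton Dye, MitoTracker Red and Annexin V Alexa Fluor 680 were added to live cells at seeding, and imaging on a CQ1 microscope at 37°C and 5% CO2 followed compound addition. Gating by CellPathfinder machine learning separated cells into Hoechst high-intensity objects or normal cells, then normal cells into healthy, pyknosed or fragmented nuclei, then pyknosed cells into mitotic or apoptotic. Per cents of healthy-nucleus cells are reported for the tubulin, mitochondrial-mass and membrane-permeability phenotypes.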

[1] = 12 h, 1 µM, compound concentration 1 uM, replicate 1
[2] = 12 h, 1 µM, compound concentration 1 uM, replicate 2
[3] = 12 h, 10 µM, compound concentration 10 uM, replicate 1
[4] = 12 h, 10 µM, compound concentration 10 uM, replicate 2
[5] = 24 h, 1 µM, compound concentration 1 uM, replicate 1
[6] = 24 h, 1 µM, compound concentration 1 uM, replicate 2
[7] = 24 h, 10 µM, compound concentration 10 uM, replicate 1
[8] = 24 h, 10 µM, compound concentration 10 uM, replicate 2
[9] = 48 h, 1 µM, compound concentration 1 uM, replicate 1
[10] = 48 h, 1 µM, compound concentration 1 uM, replicate 2
[11] = 48 h, 10 µM, compound concentration 10 uM, replicate 1
[12] = 48 h, 10 µM, compound concentration 10 uM, replicate 2

SMILES: COCCCN1CCC(NC(=O)c2cc(Cl)c(N)c3c2OCC3)CC1 [PRUCALOPRIDE]
- Population Apoptotic (%) [1]: 84%
- Population Fragmented Nuclei (%) [1]: 30%
- Population Healthy Nuclei (%) [1]: 63%
- Population Hoechst High Intensity Objects (%) [1]: 1%
- Population Membrane Permeable-Phenotype (%) [1]: 7%
- Population Mitochondria Different-Phenotype (%) [1]: 3%
- Population Mitotic Cells (%) [1]: 15%
- Population Normal (%) [1]: 98%
- Population Pyknosed Nuclei (%) [1]: 6%
- Population Tubulin-Different-Phenotype (%) [1]: 4%
- Total Cell Count [1]: 207
- Population Apoptotic (%) [2]: 87%
- Population Fragmented Nuclei (%) [2]: 21%
- Population Healthy Nuclei (%) [2]: 71%
- Population Hoechst High Intensity Objects (%) [2]: 0%
- Population Membrane Permeable-Phenotype (%) [2]: 12%
- Population Mitochondria Different-Phenotype (%) [2]: 7%
- Population Mitotic Cells (%) [2]: 12%
- Population Normal (%) [2]: 99%
- Population Pyknosed Nuclei (%) [2]: 7%
- Population Tubulin-Different-Phenotype (%) [2]: 8%
- Total Cell Count [2]: 110
- Population Apoptotic (%) [3]: 68%
- Population Fragmented Nuclei (%) [3]: 22%
- Population Healthy Nuclei (%) [3]: 63%
- Population Hoechst High Intensity Objects (%) [3]: 3%
- Population Membrane Permeable-Phenotype (%) [3]: 4%
- Population Mitochondria Different-Phenotype (%) [3]: 0%
- Population Mitotic Cells (%) [3]: 31%
- Population Normal (%) [3]: 96%
- Population Pyknosed Nuclei (%) [3]: 13%
- Population Tubulin-Different-Phenotype (%) [3]: 2%
- Total Cell Count [3]: 238
- Population Apoptotic (%) [4]: 47%
- Population Fragmented Nuclei (%) [4]: 13%
- Population Healthy Nuclei (%) [4]: 73%
- Population Hoechst High Intensity Objects (%) [4]: 2%
- Population Membrane Permeable-Phenotype (%) [4]: 1%
- Population Mitochondria Different-Phenotype (%) [4]: 1%
- Population Mitotic Cells (%) [4]: 52%
- Population Normal (%) [4]: 97%
- Population Pyknosed Nuclei (%) [4]: 12%
- Population Tubulin-Different-Phenotype (%) [4]: 1%
- Total Cell Count [4]: 140
- Population Apoptotic (%) [5]: 80%
- Population Fragmented Nuclei (%) [5]: 26%
- Population Healthy Nuclei (%) [5]: 65%
- Population Hoechst High Intensity Objects (%) [5]: 2%
- Population Membrane Permeable-Phenotype (%) [5]: 5%
- Population Mitochondria Different-Phenotype (%) [5]: 3%
- Population Mitotic Cells (%) [5]: 20%
- Population Normal (%) [5]: 97%
- Population Pyknosed Nuclei (%) [5]: 8%
- Population Tubulin-Different-Phenotype (%) [5]: 5%
- Total Cell Count [5]: 247
- Population Fragmented Nuclei (%) [6]: 23%
- Population Healthy Nuclei (%) [6]: 69%
- Population Hoechst High Intensity Objects (%) [6]: 1%
- Population Membrane Permeable-Phenotype (%) [6]: 8%
- Population Mitochondria Different-Phenotype (%) [6]: 4%
- Population Normal (%) [6]: 98%
- Population Pyknosed Nuclei (%) [6]: 7%
- Population Tubulin-Different-Phenotype (%) [6]: 7%
- Total Cell Count [6]: 132
- Population Apoptotic (%) [7]: 87%
- Population Fragmented Nuclei (%) [7]: 23%
- Population Healthy Nuclei (%) [7]: 64%
- Population Hoechst High Intensity Objects (%) [7]: 4%
- Population Membrane Permeable-Phenotype (%) [7]: 5%
- Population Mitochondria Different-Phenotype (%) [7]: 2%
- Population Mitotic Cells (%) [7]: 12%
- Population Normal (%) [7]: 95%
- Population Pyknosed Nuclei (%) [7]: 12%
- Population Tubulin-Different-Phenotype (%) [7]: 4%
- Total Cell Count [7]: 280
- Population Apoptotic (%) [8]: 77%
- Population Fragmented Nuclei (%) [8]: 12%
- Population Healthy Nuclei (%) [8]: 76%
- Population Hoechst High Intensity Objects (%) [8]: 1%
- Population Membrane Permeable-Phenotype (%) [8]: 3%
- Population Mitotic Cells (%) [8]: 22%
- Population Normal (%) [8]: 98%
- Population Pyknosed Nuclei (%) [8]: 11%
- Population Tubulin-Different-Phenotype (%) [8]: 3%
- Total Cell Count [8]: 161
- Population Apoptotic (%) [9]: 85%
- Population Fragmented Nuclei (%) [9]: 20%
- Population Healthy Nuclei (%) [9]: 73%
- Population Hoechst High Intensity Objects (%) [9]: 3%
- Population Membrane Permeable-Phenotype (%) [9]: 3%
- Population Mitochondria Different-Phenotype (%) [9]: 1%
- Population Mitotic Cells (%) [9]: 14%
- Population Normal (%) [9]: 96%
- Population Pyknosed Nuclei (%) [9]: 6%
- Population Tubulin-Different-Phenotype (%) [9]: 3%
- Total Cell Count [9]: 352
- Population Apoptotic (%) [10]: 86%
- Population Healthy Nuclei (%) [10]: 67%
- Population Hoechst High Intensity Objects (%) [10]: 2%
- Population Membrane Permeable-Phenotype (%) [10]: 11%
- Population Mitochondria Different-Phenotype (%) [10]: 6%
- Population Mitotic Cells (%) [10]: 13%
- Population Normal (%) [10]: 97%
- Population Pyknosed Nuclei (%) [10]: 11%
- Population Tubulin-Different-Phenotype (%) [10]: 9%
- Total Cell Count [10]: 199
- Population Apoptotic (%) [11]: 88%
- Population Fragmented Nuclei (%) [11]: 17%
- Population Healthy Nuclei (%) [11]: 69%
- Population Hoechst High Intensity Objects (%) [11]: 1%
- Population Membrane Permeable-Phenotype (%) [11]: 5%
- Population Mitochondria Different-Phenotype (%) [11]: 2%
- Population Mitotic Cells (%) [11]: 11%
- Population Normal (%) [11]: 98%
- Population Pyknosed Nuclei (%) [11]: 12%
- Population Tubulin-Different-Phenotype (%) [11]: 2%
- Total Cell Count [11]: 347
- Population Apoptotic (%) [12]: 90%
- Population Fragmented Nuclei (%) [12]: 11%
- Population Healthy Nuclei (%) [12]: 79%
- Population Membrane Permeable-Phenotype (%) [12]: 3%
- Population Mitochondria Different-Phenotype (%) [12]: 3%
- Population Mitotic Cells (%) [12]: 9%
- Population Pyknosed Nuclei (%) [12]: 9%
- Population Tubulin-Different-Phenotype (%) [12]: 1%
- Total Cell Count [12]: 245
